Measured values as given in ChEMBL document CHEMBL1156932, “Structure based drug design: development of potent and selective factor IXa (FIXa) inhibitors” (J Med Chem, 2010).

How the values were obtained:
[1] = Selectivity ratio of Ki for factor 10a to Ki for human recombinant factor 9a
[2] = Selectivity ratio of Ki for uPA to Ki for human recombinant factor 9a
Coagulation factor X = Coagulation factor X (Homo sapiens, UniProt P00742); test: Inhibition of factor 10a by amidolytic assay
Summary of the method: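 […] taken as the mean of at least three experiments. Variation between runs stated as under 10%.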

[3] = target: Urokinase-type plasminogen activator (Homo sapiens, UniProt P00749)
Coagulation factor IX = Coagulation factor IX (Homo sapiens, UniProt P00740); test: Inhibition of human recombinant factor 9a by amidolytic assay
Chain of Coagulation factor IX (P00740 47-191 limits assumed): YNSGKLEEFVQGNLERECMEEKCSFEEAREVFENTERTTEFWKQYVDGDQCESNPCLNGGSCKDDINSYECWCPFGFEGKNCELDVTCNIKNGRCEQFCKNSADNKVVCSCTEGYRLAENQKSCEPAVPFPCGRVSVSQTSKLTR
Chain of Coagulation factor IX (P00740 227-461 limits assumed): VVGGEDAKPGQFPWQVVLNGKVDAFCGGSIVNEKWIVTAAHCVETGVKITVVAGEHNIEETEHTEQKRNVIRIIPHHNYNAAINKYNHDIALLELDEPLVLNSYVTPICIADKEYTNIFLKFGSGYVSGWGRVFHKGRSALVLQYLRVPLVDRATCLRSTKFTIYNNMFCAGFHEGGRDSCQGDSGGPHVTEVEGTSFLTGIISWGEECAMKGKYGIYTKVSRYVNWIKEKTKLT

Plasma [4] = test: Anticoagulant potency in human plasma assessed as concentration required to double the […]; type: functional
Summary of the method: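 Citrated plasma from healthy volunteers, centrifuged at 2000g for 10 min and held on ice. Plasma incubated 1 min at 37 C, aPTT reagent (FSL) added, then 3 min at 37 C. Clotting started with 0.025 M CaCl2. Clot formation read at 660 nm on an automated coagulation analyzer.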

[5] = Protein binding in human plasma; type: ADME, cell-free; details: read-out: PPB (converted)
Plasma [6] = test: Anticoagulant potency in human plasma assessed as concentration required to double the thrombin time; type: functional
Summary of the method: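 Plasma from citrated blood of healthy volunteers, centrifuged at 2000g for 10 min and kept on ice. Plasma incubated 2 min at 37 C, then thrombin reagent added. Clotting time monitored at 660 nm on an automated analyzer.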

Plasma [7] = test: Anticoagulant potency in human plasma assessed as concentration required to double the prothrombin time; type: functional
Summary of the method: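 Citrated plasma from healthy volunteers, centrifuged at 2000g for 10 min and held on ice. Plasma incubated 3 min at 37 C before addition of thromboplastin PT reagent (Thromborel S). Clot formation followed at 660 nm in an automated coagulation analyzer.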

[8] = Clearance in anesthetized Sprague-Dawley rat at 5 mg/kg, iv; type: ADME, organism-based; parameters: dose 5 mg/kg, route intravenous; details: in vivo
Summary of the method: (§1)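 Bolus iv injection over 15 s into anesthetised rats, 3 per group. Citrated blood taken under anesthesia predose and at 2, 5, 15, 30 min and 1, 2, 3 h. Plasma obtained by centrifugation at 1700g, 20 C, 5 min, then stored at -80 C. Two acetonitrile precipitations before drug measurement. Parameters derived by noncompartmental analysis of concentration–time curve.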

[9] = AUC (0 to infinity) in anesthetized Sprague-Dawley rat at 5 mg/kg, iv; type: ADME, organism-based; parameters: dose 5 mg/kg, route intravenous, time infinity; details: plasma; summary of the method: as §1
[10] = Half life in anesthetized Sprague-Dawley rat at 5 mg/kg, iv; type: ADME, organism-based; parameters: dose 5 mg/kg, route intravenous; details: in vivo; summary of the method: as §1
[11] = Metabolic stability in human liver assessed as turnover; type: ADME, tissue-based; details: read-out: Stability
[12] = Cmax in anesthetized Sprague-Dawley rat at 5 mg/kg, iv; type: ADME, organism-based; parameters: dose 5 mg/kg, route intravenous; details: in vivo; summary of the method: as §1

Chain of Coagulation factor X (P00742 41-179 limits assumed): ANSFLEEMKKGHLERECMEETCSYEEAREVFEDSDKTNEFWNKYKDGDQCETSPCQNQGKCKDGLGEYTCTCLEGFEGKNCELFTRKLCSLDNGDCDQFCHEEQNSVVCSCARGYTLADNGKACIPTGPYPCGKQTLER
Chain of Coagulation factor X (P00742 235-488 limits assumed): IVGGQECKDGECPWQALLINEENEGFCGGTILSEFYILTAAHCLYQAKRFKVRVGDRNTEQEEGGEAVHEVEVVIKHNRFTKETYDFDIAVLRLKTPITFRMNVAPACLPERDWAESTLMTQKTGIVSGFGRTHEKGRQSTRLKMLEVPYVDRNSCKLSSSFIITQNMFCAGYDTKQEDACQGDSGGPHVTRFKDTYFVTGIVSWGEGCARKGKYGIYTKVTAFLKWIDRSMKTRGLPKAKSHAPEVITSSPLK

Ratio Ki [1] | Ratio Ki [2] | Ki (Coagulation factor X) | Ki [3] | Ki (Coagulation factor IX) | fraction unbound [5] | clearance [8] | AUC(0-inf) [9] | half-life [10] | metabolised [11] | Cmax [12] | SMILES | Activity (Plasma [4]) | Activity (Plasma [6]) | Activity (Plasma [7])
156 | 20 | 1.56 µM | 0.201 µM | 0.01 µM |  |  |  |  |  |  | CN1CCN(Cc2ccc(NC(=O)OCC(Oc3cccc4sc(C(=N)N)cc34)c3ccccc3)cc2)CC1 (stereo not given) |  |  | 
383 | 103 | 1.15 µM | 0.308 µM | 0.003 µM |  |  |  |  |  |  | CNCc1ccccc1NC(=O)OCC(Oc1cccc2sc(C(=N)N)cc12)c1ccccc1 (stereo not given) |  |  | 
486 | 190 | 2.11 µM | 0.828 µM | 0.0044 µM |  |  |  |  |  |  | N=C(N)c1cc2c(OC(COC(=O)Nc3ccccc3CN)c3ccccc3)cc(F)cc2s1 (stereo not given) |  |  | 
254 | 50 | 1.27 µM | 0.251 µM | 0.005 µM |  |  |  |  |  |  | CNCc1cc(NC(=O)OCC(Oc2cccc3sc(C(=N)N)cc23)c2ccccc2)n(C)n1 (stereo not given) |  |  | 
108 | 47 | 3.77 µM | 1.63 µM | 0.035 µM |  |  |  |  |  |  | COc1ccc(NC(=O)OC[C@@H](Oc2cccc3sc(C(=N)N)cc23)c2ccccc2)cc1 |  |  | 
475 | 31 | 2.38 µM | 0.156 µM | 0.005 µM | 0.05 |  |  |  |  |  | CNCc1c(NC(=O)OCC(Oc2cccc3sc(C(=N)N)cc23)c2ccccc2)c(C)nn1C (stereo not given) | 7.7 µM | 56 µM | 42 µM
110 | 62 | 0.55 µM | 0.331 µM | 0.005 µM |  |  |  |  |  |  | N=C(N)c1cc2c(OC(COC(=O)Nc3ccccc3F)c3ccccc3)cccc2s1 (stereo not given) |  |  | 
200 | 30 | 0.6 µM | 0.089 µM | 0.003 µM |  |  |  |  |  |  | COc1ccc(NC(=O)OC[C@H](Oc2cccc3sc(C(=N)N)cc23)c2ccccc2)cc1 |  |  | 
169 | 117 | 1.36 µM | 0.94 µM | 0.0081 µM |  |  |  |  |  |  | CN(C)Cc1ccccc1NC(=O)OCC(Oc1cc(F)cc2sc(C(=N)N)cc12)c1ccccc1 (stereo not given) |  |  | 
360 | 7 | 2.84 µM | 0.058 µM | 0.008 µM | 0.05 |  |  |  |  |  | Cc1n[nH]c(C)c1NC(=O)OCC(Oc1cccc2sc(C(=N)N)cc12)c1ccccc1 (stereo not given) | 11.7 µM | >80 µM | 63 µM
102 | 137 | 1.59 µM | 2.11 µM | 0.0155 µM |  |  |  |  |  |  | N=C(N)c1cc2c(OC(COC(=O)Nc3ccccc3)c3ccccc3)cc(F)cc2s1 (stereo not given) |  |  | 
218 | 50 | 0.872 µM | 0.201 µM | 0.004 µM |  |  |  |  |  |  | CN(C)CCOc1ccc(NC(=O)OCC(Oc2cccc3sc(C(=N)N)cc23)c2ccccc2)cc1 (stereo not given) |  |  | 
212 | 82 | 1.48 µM | 0.575 µM | 0.007 µM |  |  |  |  |  |  | N=C(N)c1cc2c(OC(COC(=O)Nc3ccc(F)cc3F)c3ccccc3)cccc2s1 (stereo not given) |  |  | 
542 | 50 | 1.63 µM | 0.151 µM | 0.003 µM | 0.04 |  |  |  |  |  | Cc1nn(C)c(CNC(C)C)c1NC(=O)OCC(Oc1cccc2sc(C(=N)N)cc12)c1ccccc1 (stereo not given) | 5.9 µM | 25 µM | 29 µM
206 | 74 | 0.825 µM | 0.297 µM | 0.004 µM |  |  |  |  |  |  | N=C(N)c1cc2c(OC(COC(=O)Nc3ccccc3CN)c3ccccc3)cccc2s1 (stereo not given) |  |  | 
205 | 17 | 2.05 µM | 0.169 µM | 0.01 µM | 0.04 | 129 mL/min/kg | 0.951 µM·h | 2.1 h | 18% | 5.19 µM | Cc1cc(NC(=O)OCC(Oc2cccc3sc(C(=N)N)cc23)c2ccccc2)n(C)n1 (stereo not given) | 12.8 µM | 60 µM | 57 µM
181 | 44 | 1.81 µM | 0.44 µM | 0.01 µM |  |  |  |  |  |  | N=C(N)c1cc2c(OC(COC(=O)Nc3ccccc3)c3ccccc3)cccc2s1 (stereo not given) |  |  | 
104 | 76 | 0.828 µM | 0.609 µM | 0.008 µM |  |  |  |  |  |  | CN(C)Cc1ccccc1NC(=O)OCC(Oc1cccc2sc(C(=N)N)cc12)c1ccccc1 (stereo not given) |  |  | 
148 | 36 | 1.18 µM | 0.308 µM | 0.008 µM |  |  |  |  |  |  | Cc1ccccc1NC(=O)OCC(Oc1cccc2sc(C(=N)N)cc12)c1ccccc1 (stereo not given) |  |  | 
52 | 37 | 1.3 µM | 0.935 µM | 0.025 µM |  |  |  |  |  |  | N=C(N)c1cc2c(OC(COC(=O)Nc3cccc(F)c3)c3ccccc3)cccc2s1 (stereo not given) |  |  | 
213 | 98 | 1.7 µM | 0.78 µM | 0.008 µM |  | 32.4 mL/min/kg | 5.19 µM·h | 5.5 h | 11% | 10.5 µM | N=C(N)c1cc2c(OC(COC(=O)Nc3ccc(F)cc3)c3ccccc3)cccc2s1 (stereo not given) |  |  | 

SMILES | Ratio Ki [1] | Ratio Ki [2] | Ki (Coagulation factor X) | Ki [3] | Ki (Coagulation factor IX) | fraction unbound [5] | clearance [8] | AUC(0-inf) [9] | half-life [10] | metabolised [11] | Cmax [12] | Activity (Plasma [4]) | Activity (Plasma [6]) | Activity (Plasma [7])
N=C(N)c1cc2c(OC(COC(=O)Nc3ccccc3CN3CCNCC3)c3ccccc3)cccc2s1 (stereo not given) | 118 | 278 | 0.354 µM | 0.833 µM | 0.003 µM | 0.05 |  |  |  |  |  | 5 µM | 20 µM | 17 µM
COCc1cc(NC(=O)OCC(Oc2cccc3sc(C(=N)N)cc23)c2ccccc2)n(C)n1 (stereo not given) | 173 | 12 | 1.56 µM | 0.109 µM | 0.009 µM |  |  |  |  |  |  |  |  | 
Cc1noc(C)c1NC(=O)OCC(Oc1cccc2sc(C(=N)N)cc12)c1ccccc1 (stereo not given) | 210 | 12 | 2.25 µM | 0.142 µM | 0.012 µM |  |  |  |  |  |  |  |  | 
